Assay results reported in ChEMBL document CHEMBL4680236, “Design, synthesis and structure-activity relationships of novel 15-membered macrolides: Quinolone/quinoline-containing sidechains tethered to the C-6 position of azithromycin acylides” (Eur J Med Chem, 2020).
In brackets after ≈: the same amount, converted by molar mass.

Columns and labels:
[1] = system: Haemophilus influenzae; assay: Antibacterial activity against azithromycin-susceptible Haemophilus influenzae ATCC 49247 assessed as reduction in microbial growth; format: functional
[2] = system: Streptococcus pneumoniae; assay: Bactericidal activity against MLSB-resistant Streptococcus pneumoniae 07P390 harboring ermB gene assessed as reduction in microbial growth; format: functional
Method in brief: (§1)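 Bacteria were exposed to 1- to 8-fold their MIC of test sample, then transferred to fresh culture medium without antibacterial compound and incubated for the required time. Colonies were then counted. MBC is the lowest concentration giving a reduction in colony number of >3 Log₁₀.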

[3] = system: Streptococcus pneumoniae; assay: Ratio of MBC to MIC against penicillin-susceptible Streptococcus pneumoniae PU09; format: functional
[4] = system: Streptococcus pneumoniae; assay: Bactericidal activity against Erythromycin-susceptible Streptococcus pneumoniae ATCC 49619; format: functional
Method in brief: (§2)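 Bacteria were exposed to 1- to 8-fold MIC of the sample, then transferred to fresh medium without antibacterial. After further incubation, colonies were counted. MBC was taken as the lowest concentration giving a >3 log10 reduction in colony number.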

[5] = system: Streptococcus pyogenes; assay: Bactericidal activity against MLSB-resistant Streptococcus pyogenes 12-206 harboring ermA gene; format: functional; method in brief: as §1
[6] = system: Streptococcus pneumoniae; assay: Ratio of MBC to MIC against Erythromycin-susceptible Streptococcus pneumoniae ATCC 49619; format: functional
[7] = system: Streptococcus pneumoniae; assay: Antibacterial activity against penicillin-susceptible Streptococcus pneumoniae PU09 harboring mef gene assessed as reduction in microbial growth; format: functional
[8] = system: Streptococcus pneumoniae; assay: Antibacterial activity against Erythromycin-susceptible Streptococcus pneumoniae ATCC 49619 assessed as reduction in microbial growth; format: functional
[9] = system: Staphylococcus aureus; assay: Antibacterial activity against MLSB/methicillin/ciprofloxacin-resistant Staphylococcus aureus PU32 harboring ermA gene assessed as reduction in microbial growth; format: functional
[10] = system: Haemophilus influenzae; assay: Bactericidal activity against azithromycin-susceptible Haemophilus influenzae ATCC 49247; format: functional; method in brief: as §2
[11] = system: Haemophilus influenzae; assay: Ratio of MBC to MIC against azithromycin-susceptible Haemophilus influenzae ATCC 49247; format: functional
[12] = system: Staphylococcus aureus; assay: Antibacterial activity against MLSB/methicillin-resistant Staphylococcus aureus 15B196 assessed as reduction in microbial growth; format: functional
[13] = system: Streptococcus pneumoniae; assay: Antibacterial activity against MLSB-resistant Streptococcus pneumoniae 07P390 harboring ermB gene assessed as reduction in microbial growth; format: functional
[14] = system: Streptococcus pyogenes; assay: Ratio of MBC to MIC against MLSB-resistant Streptococcus pyogenes 12-206 harboring ermA gene; format: functional
[15] = system: Streptococcus pneumoniae; assay: Ratio of MBC to MIC against MLSB-resistant Streptococcus pneumoniae 07P390 harboring ermB; format: functional
[16] = system: Staphylococcus aureus; assay: Bactericidal activity against MLSB/methicillin/ciprofloxacin-resistant Staphylococcus aureus PU32 harboring ermA gene; format: functional; method in brief: as §1
[17] = system: Streptococcus pneumoniae; assay: Bactericidal activity against penicillin-susceptible Streptococcus pneumoniae PU09 harboring mef gene; format: functional; method in brief: as §1
[18] = system: Staphylococcus aureus; assay: Bactericidal activity against MLSB/methicillin-resistant Staphylococcus aureus 15B196; format: functional; method in brief: as §1
[19] = system: Streptococcus pyogenes; assay: Antibacterial activity against MLSB-resistant Streptococcus pyogenes 12-206 harboring ermA gene assessed as reduction in microbial growth; format: functional
[20] = system: Staphylococcus aureus; assay: Ratio of MBC to MIC against MLSB/methicillin/ciprofloxacin-resistant Staphylococcus aureus PU32 harboring ermA gene; format: functional
[21] = system: Staphylococcus aureus; assay: Ratio of MBC to MIC against MLSB/methicillin-resistant Staphylococcus aureus 15B196; format: functional
[22] = system: Staphylococcus epidermidis; assay: Antibacterial activity against methicillin-resistant Staphylococcus epidermidis 16-5 assessed as reduction in microbial growth; format: functional
[23] = system: Enterococcus faecium; assay: Antibacterial activity against vancomycin-resistant Enterococcus faecium ATCC 700221 assessed as reduction in microbial growth
[24] = system: Staphylococcus aureus; assay: Antibacterial activity against methicillin-susceptible Staphylococcus aureus ATCC 29213 assessed as reduction in microbial growth; format: functional
[25] = system: Staphylococcus epidermidis; assay: Antibacterial activity against methicillin-susceptible Staphylococcus epidermidis ATCC 12228 assessed as reduction in microbial growth; format: functional
[26] = system: Klebsiella aerogenes; assay: Antibacterial activity against Enterobacter aerogenes ATCC 13048 assessed as reduction in microbial growth; format: functional
[27] = system: Escherichia coli; assay: Antibacterial activity against NDM-1 producing Escherichia coli […] assessed as reduction in microbial growth; format: functional
[28] = system: Shigella; assay: Antibacterial activity against Shigella ATCC 12022 assessed as reduction in microbial growth; format: functional
[29] = system: Enterococcus faecalis; assay: Antibacterial activity against vancomycin-susceptible Enterococcus faecalis ATCC 29212 assessed as reduction in microbial growth; format: functional
[30] = system: Klebsiella pneumoniae; assay: Antibacterial activity against NDM-1 producing Klebsiella pneumoniae ATCC BAA-2146 assessed as reduction in microbial growth; format: functional
[31] = system: Enterobacter cloacae; assay: Antibacterial activity against Enterobacter cloacae ATCC 43560 assessed as reduction in microbial growth; format: functional
[32] = system: Acinetobacter baumannii; assay: Antibacterial activity against Acinetobacter baumannii ATCC 19606 assessed as reduction in microbial growth; format: functional; conditions: ATCC 19606 = CIP 70.34 = JCM 6841
[33] = system: Staphylococcus aureus; assay: Antibacterial activity against methicillin-resisitant Staphylococcus aureus 16-30 assessed as reduction in microbial growth; format: functional
[34] = system: Haemophilus influenzae; assay: Antibacterial activity against azithromycin-susceptible Haemophilus influenzae ATCC 49247 assessed as reduction in microbial growth relative to ciprofloxacin; format: functional
[35] = system: Staphylococcus aureus; assay: Antibacterial activity against MLSB/methicillin/ciprofloxacin-resistant Staphylococcus aureus PU32 harboring ermA gene assessed as reduction in microbial growth relative to ciprofloxacin; format: functional
[36] = system: Staphylococcus aureus; assay: Antibacterial activity against MLSB/methicillin-resistant Staphylococcus aureus 15B196 assessed as reduction in microbial growth relative to ciprofloxacin; format: functional

SMILES | MIC [1] | MBC [2] | Ratio [3] | MBC [4] | MBC [5] | Ratio [6] | MIC [7] | MIC [8] | MIC [9] | MBC [10] | Ratio [11] | MIC [12] | MIC [13] | Ratio [14] | Ratio [15] | MBC [16] | MBC [17] | MBC [18] | MIC [19] | Ratio [20] | other results
CC[C@H]1OC(=O)[C@H](C)[C@@H](OC(=O)Cc2ccccn2)[C@H](C)[C@@H](O[C@@H]2O[C@H](C)C[C@H](N(C)C)[C@H]2O)[C@](C)(OC(=O)CCNCCC#Cc2ccc3c(c2)c(=O)c(C(=O)O)cn3C2CC2)C[C@@H](C)CN(C)[C@H](C)[C@@H](O)[C@]1(C)O | 32 µg/mL | 256 µg/mL | 2 | 0.5 µg/mL (≈ 0.472 µM) | 128 µg/mL (≈ 121 µM) | 2 | 2 µg/mL | 0.25 µg/mL | 128 µg/mL | 64 µg/mL (≈ 60.4 µM) | 2 | > 256 µg/mL | 64 µg/mL | 8 | 4 | > 256 µg/mL | 4 µg/mL (≈ 3.77 µM) | > 256 µg/mL | 16 µg/mL |  | 
CC[C@H]1OC(=O)[C@H](C)[C@@H](OC(=O)Cc2ccccn2)[C@H](C)[C@@H](O[C@@H]2O[C@H](C)C[C@H](N(C)C)[C@H]2O)[C@](C)(OC(=O)CCNCC/C=C/c2cnc3ccccc3c2)C[C@@H](C)CN(C)[C@H](C)[C@@H](O)[C@]1(C)O | 8 µg/mL | > 32 µg/mL | 1 | 0.125 µg/mL (≈ 0.13 µM) |  | 1 | 1 µg/mL | 0.125 µg/mL | 2 µg/mL | 16 µg/mL (≈ 16.6 µM) | 2 | 64 µg/mL | 4 µg/mL |  | >8 | 8 µg/mL (≈ 8.31 µM) | 1 µg/mL (≈ 1.04 µM) | > 256 µg/mL |  | 4 | Ratio [21]: >4
C[C@H]1COc2c(N3CCN(C)CC3)c(F)cc3c(=O)c(C(=O)O)cn1c23.C[C@H]1COc2c(N3CCN(C)CC3)c(F)cc3c(=O)c(C(=O)O)cn1c23.O [LEVOFLOXACIN] |  |  |  |  |  |  |  |  |  |  |  |  |  |  |  |  |  |  |  |  | MIC [22]: 8 µg/mL; MIC [23]: 32 µg/mL; MIC [24]: 0.12 µg/mL; MIC [25]: 0.12 µg/mL; MIC [26]: 0.06 µg/mL; MIC [27]: 16 µg/mL; MIC [28]: < 0.03 µg/mL; MIC [29]: 0.5 µg/mL; MIC [30]: > 128 µg/mL; MIC [31]: < 0.03 µg/mL; MIC [32]: 0.25 µg/mL; MIC [33]: 32 µg/mL
CC[C@H]1OC(=O)[C@H](C)[C@@H](OC(=O)Cc2ccccn2)[C@H](C)[C@@H](O[C@@H]2O[C@H](C)C[C@H](N(C)C)[C@H]2O)[C@](C)(OC(=O)CCNCCC#Cc2ccc3ncccc3c2)C[C@@H](C)CN(C)[C@H](C)[C@@H](O)[C@]1(C)O | 4 µg/mL | 64 µg/mL | 2 | 0.03 µg/mL (≈ 0.0312 µM) | > 16 µg/mL | 1 | 0.5 µg/mL | 0.03 µg/mL | 4 µg/mL | 8 µg/mL (≈ 8.33 µM) | 2 | > 256 µg/mL | 32 µg/mL | >8 |  | > 32 µg/mL | 1 µg/mL (≈ 1.04 µM) | > 256 µg/mL | 2 µg/mL | >8 | fold change (FC) [34]: 344; fold change (FC) [35]: 0.0054; fold change (FC) [36]: >44
CC[C@H]1OC(=O)[C@H](C)[C@@H](OC(=O)Cc2cccnc2)[C@H](C)[C@@H](O[C@@H]2O[C@H](C)C[C@H](N(C)C)[C@H]2O)[C@](C)(OC(=O)CCNCCC#Cc2ccc3c(c2)c(=O)c(C(=O)O)cn3C2CC2)C[C@@H](C)CN(C)[C@H](C)[C@H]2OC(=O)O[C@@]21C | 32 µg/mL | 128 µg/mL | 4 | 8 µg/mL (≈ 7.36 µM) | 64 µg/mL (≈ 58.9 µM) | 4 | 4 µg/mL | 2 µg/mL | 128 µg/mL | 64 µg/mL (≈ 58.9 µM) | 2 | 256 µg/mL | 64 µg/mL | 1 | 2 | > 256 µg/mL | 16 µg/mL (≈ 14.7 µM) | > 256 µg/mL | 64 µg/mL |  | 
